Data on 14 molecules can be found in PubChem BioAssay.

Broadly, the viability is a read-out of living cells in per cent, often relative to untreated cells. As a reminder, the inhibition is the relative decrease from the control value, in per cent.

Experiment [1] can be described thus: reducers of endogenous Her2 protein level, primary screen, SKBR3 breast tumor cells, AlphaScreen, ATP viability (AID 461;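 active = Her2 level under about 52% in both replicate screens, with viability over 70% of control, limit read from the data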;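 as to Her2 level: lower value means less Her2 protein in the cells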;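 as to viability: percent of carrier control wells set as 100% viability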). The note with it: 18-24 h, measured here: SKBR3 viability, ATP luminescence, at 10 µM.
In experiment [2] the target is Receptor tyrosine-protein kinase erbB-2 (Homo sapiens) (UniProt P04626). The experiment is described as above. The settings on record: 18-24 h, at 10 µM, stronger effect = lower value.
The nature of experiment [3]: SK-BR-3 cell growth inhibitors, pilot screen, 24 h, human (AID 572;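 active = viability at or below 10% of carrier control in both of two separate runs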;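 also: compound exposure lasted between 18 and 24 h rather than exactly 24 h; 100% = carrier-treated control wells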). The note with it: SK-BR-3 viability, CellTiter-Glo luminescence, at 10 µM, stronger effect = lower value.
A short description of experiment [4]: HUVEC growth inhibition – cell-based, human, primary screen (AID 575;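 active = viability at or below 30% in both replicate assays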;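 also: 100% = median of untreated cell wells with 0.1% DMSO on each plate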). The settings on record: HUVEC proliferation, CellTiter-Glo luminescence, 72 h; at 10 µM; stronger effect = lower value. The essentials: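 system = HUVEC primary cells | amount = 1250 cells/well | buffer or medium = supplemented EBM, 2% fetal bovine serum | dosing = single-point 10 µM, DMSO 0.1% final | times = 72 h compound incubation | detection = CTG luminescence | read-out = % viability relative to median vehicle-well signal on each plate | control set = vehicle and MePR control wells | format = collagen-coated 384-well format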

The nature of experiment [5]: growth inhibitors of H69AR lung tumor, primary screen, human, duplicate replicates (AID 580).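 Also: 100% = mean luminescence of untreated wells and 0% = no signal.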 The note with it: H69AR lung tumor cells viability, ATP luminescence, 72 h; at 10 µM; stronger effect = lower value.
Experiment [6] is described as follows: reversal of MRP1-mediated doxorubicin resistance, pilot screen, H69AR cells, doxorubicin co-treatment (AID 601;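 active = viability loss from added drug above about 55%, and viability with drug at most 40%, in both replicates, limit read from the data, passing the limit was not always enough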). The note with it: CellTiter-Glo, 72 h, at 10 µM; for differential viability (reversal): stronger effect = higher value. Background: In ATP-based viability assays light output follows the ATP content of the culture.
Experiment [7] can be described thus: 384-well plate pilot, post-Golgi transport modulator project, inhibition of yeast transport mutant growth (AID 636; in the data active = inhibition above about 31%). The note with it: absorbance 615 nm, about 18 h, stronger effect = higher value.
A short description of experiment [8]: growth suppression of yeast trafficking mutant, preliminary HTS, modulators of trafficking downstream of Golgi apparatus project, 1536-format plate, OD 615 nm (AID 637; in the data active = inhibition above about 30%). The note with it: yeast transport mutant growth, absorbance 615 nm, 18 h; stronger effect = higher value.
[9] abbreviates: H69AR cells + 2 uM doxorubicin, measured here: viability with 2 uM doxorubicin, stronger effect = lower value.
Setting [10] is: H69AR cells, compound alone cytotoxicity.

Activity calls are given as the source filed them.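 The calls were made as follows, unless noted: active = viability at or under a set limit in both replicates, limit being median viability minus 3 SD (cut at about 48% in these data, passing the limit was not always enough); inconclusive = at or under the limit in just one replicate; inactive = at or above the limit in both replicates.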

Receptor tyrosine-protein kinase erbB-2 (Homo sapiens), sequence (P04626 whole entry, looked up): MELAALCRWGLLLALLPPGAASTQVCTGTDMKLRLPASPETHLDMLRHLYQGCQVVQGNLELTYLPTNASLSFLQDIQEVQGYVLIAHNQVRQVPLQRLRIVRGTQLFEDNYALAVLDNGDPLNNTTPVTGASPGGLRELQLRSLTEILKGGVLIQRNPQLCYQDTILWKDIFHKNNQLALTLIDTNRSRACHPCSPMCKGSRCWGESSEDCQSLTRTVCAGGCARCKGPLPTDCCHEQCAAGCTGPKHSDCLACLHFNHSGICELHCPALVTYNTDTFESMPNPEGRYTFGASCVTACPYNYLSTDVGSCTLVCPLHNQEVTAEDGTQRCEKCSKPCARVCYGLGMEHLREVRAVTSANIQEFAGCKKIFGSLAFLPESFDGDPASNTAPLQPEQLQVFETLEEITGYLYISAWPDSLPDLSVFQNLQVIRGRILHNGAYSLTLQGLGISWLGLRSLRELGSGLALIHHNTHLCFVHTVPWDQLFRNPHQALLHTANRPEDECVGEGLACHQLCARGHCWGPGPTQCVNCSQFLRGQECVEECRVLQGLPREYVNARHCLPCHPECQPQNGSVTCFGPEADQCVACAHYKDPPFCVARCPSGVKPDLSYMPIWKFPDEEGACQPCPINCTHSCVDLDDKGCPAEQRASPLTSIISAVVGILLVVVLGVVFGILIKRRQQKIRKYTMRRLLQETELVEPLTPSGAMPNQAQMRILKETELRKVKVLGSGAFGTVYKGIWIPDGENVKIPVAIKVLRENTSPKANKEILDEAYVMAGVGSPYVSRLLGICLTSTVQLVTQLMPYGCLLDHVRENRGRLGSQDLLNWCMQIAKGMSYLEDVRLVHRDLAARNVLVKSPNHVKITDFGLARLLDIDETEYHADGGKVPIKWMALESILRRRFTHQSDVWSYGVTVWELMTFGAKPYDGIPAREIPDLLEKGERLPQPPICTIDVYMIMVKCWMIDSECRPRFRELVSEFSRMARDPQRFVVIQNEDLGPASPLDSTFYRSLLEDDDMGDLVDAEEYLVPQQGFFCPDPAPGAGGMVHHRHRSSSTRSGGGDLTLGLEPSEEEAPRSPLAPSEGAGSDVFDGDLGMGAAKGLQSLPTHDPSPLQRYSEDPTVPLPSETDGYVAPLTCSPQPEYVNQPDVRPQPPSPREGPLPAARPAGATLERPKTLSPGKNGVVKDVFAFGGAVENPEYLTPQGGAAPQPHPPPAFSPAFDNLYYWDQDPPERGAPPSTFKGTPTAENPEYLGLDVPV

On to `Cn1c(CN2CCOCC2)nc2cc(NC(=O)c3ccccc3Cl)ccc21`, for which the viability in experiment [1] was 102%; in experiment [3], 102% (inactive); in experiment [4], 92% (inactive); in experiment [5], 97.1% (inactive); in experiment [6] (setting [9]), 99.5%; in experiment [6] (setting [10]) it was 97.1%. In addition, the Her2 level in experiment [2] is 103% (inactive). For the same molecule, in experiment [6] (H69AR cells + 2 uM doxorubicin), the differential viability (reversal) was -2.36% (inactive). The inhibition is -3.55% (inactive) in experiment [7] and -2.42% (inactive) in experiment [8].

For the molecule `COc1cc2c(cc1OC)C(c1cc(OC)c(OC)c(OC)c1)NCC2` (stereo not given), the viability was 95.5% in experiment [1]; 95.5% (inactive) in experiment [3]; 92.4% (inactive) in experiment [4]; 91.9% (inactive) in experiment [5]; 91.9% in experiment [6] (setting [9]); 91.9% in experiment [6] (setting [10]). Moreover, the Her2 level in experiment [2] is 81% (inactive). Moreover, the differential viability (reversal) in experiment [6] (H69AR cells + 2 uM doxorubicin) was -0.03% (inactive). Besides, the inhibition in experiment [7] was -3.95% (inactive); in experiment [8], -0.97% (inactive).

Consider `CCOC(=O)c1sc(NC(=O)CSc2nnc3c4ccccc4n(CC)c3n2)nc1C`, for which the viability in experiment [1] was 83.5%; in experiment [3] it was 83.5% (inactive); in experiment [4], 104% (inactive); in experiment [5], 96.2% (inactive); in experiment [6] (setting [9]), 96.7%; in experiment [6] (setting [10]), 96.2%. In addition, in experiment [2], the Her2 level is 104% (inactive). The differential viability (reversal) in experiment [6] (H69AR cells + 2 uM doxorubicin) is -0.44% (inactive). In addition, the inhibition in experiment [7] is 1.67% (inactive); in experiment [8], -3.33% (inactive).

For `Cc1ccccc1S(=O)(=O)Cc1ccc(C(=O)NCc2cccnc2)o1`, the viability in experiment [1] was 93%; in experiment [3], 93% (inactive); in experiment [4], 97.8% (inactive); in experiment [5] it was 94.2% (inactive); in experiment [6] (setting [9]) it was 87.6%; in experiment [6] (setting [10]), 94.2%. For the same molecule, the Her2 level in experiment [2] is 83.5% (inactive). For the same molecule, in experiment [6] (H69AR cells + 2 uM doxorubicin), the differential viability (reversal) is 6.61% (inactive). Also, the inhibition was -1.84% (inactive) in experiment [7] and -2.91% (inactive) in experiment [8].

As to `O=C(Nc1cc(Cl)ccc1Cl)c1noc2c1CCCC2`, the viability was 87.5% in experiment [1]; 87.5% (inactive) in experiment [3]; 63.5% (inactive) in experiment [4]; 83.5% (inactive) in experiment [5]; 86.9% in experiment [6] (setting [9]); 83.5% in experiment [6] (setting [10]). Moreover, the Her2 level in experiment [2] is 90.5% (inactive). Further, the differential viability (reversal) in experiment [6] (H69AR cells + 2 uM doxorubicin) was -3.4% (inactive). Moreover, the inhibition is -0.51% (inactive) in experiment [7] and -5.5% (inactive) in experiment [8].

As to `O=C(O)c1cc2c([nH]c1=O)CCCC2`, the viability is 93.5% in experiment [1]; 93.5% (inactive) in experiment [3]; 95% (inactive) in experiment [4]; 88.8% (inactive) in experiment [5]; 88% in experiment [6] (setting [9]); 88.8% in experiment [6] (setting [10]). In addition, the Her2 level in experiment [2] was 81.5% (inactive). In experiment [6] (H69AR cells + 2 uM doxorubicin), the differential viability (reversal) was 0.75% (inactive). The inhibition in experiment [7] was -2.24% (inactive); in experiment [8], -1.82% (inactive).

As to `COC(=O)C(NC(C)=O)(Nc1nc2ccc(S(C)(=O)=O)cc2s1)C(F)(F)F` (stereo not given), the viability is 96.5% in experiment [1]; 96.5% (inactive) in experiment [3]; 93.8% (inactive) in experiment [4]; 102% (inactive) in experiment [5]; 101% in experiment [6] (setting [9]); 102% in experiment [6] (setting [10]). Moreover, the Her2 level in experiment [2] is 87.5% (inactive). The differential viability (reversal) in experiment [6] (H69AR cells + 2 uM doxorubicin) is 1.18% (inactive). Besides, the inhibition in experiment [7] was -2.11% (inactive); in experiment [8] it was -1.27% (inactive).

As to `c1ccc(-c2cc3c(nn2)CCc2nonc2-3)cc1`, the viability was 98.5% in experiment [1]; 98.5% (inactive) in experiment [3]; 117% (inactive) in experiment [4]; 97.8% (inactive) in experiment [5]; 108% in experiment [6] (setting [9]); 97.8% in experiment [6] (setting [10]). For the same molecule, the Her2 level in experiment [2] is 102% (inactive). Also, in experiment [6] (H69AR cells + 2 uM doxorubicin), the differential viability (reversal) is -9.73% (inactive). In addition, the inhibition in experiment [7] was 0% (inactive); in experiment [8], 4.26% (inactive).

Consider `Cc1c(C(=O)OC(C)C)[nH]c2c1C(=O)CCC2`, for which the viability is 96.5% in experiment [1]; 96.5% (inactive) in experiment [3]; 102% (inactive) in experiment [4]; 106% (inactive) in experiment [5]; 93% in experiment [6] (setting [9]); 106% in experiment [6] (setting [10]). Also, the Her2 level in experiment [2] is 104% (inactive). Moreover, in experiment [6] (H69AR cells + 2 uM doxorubicin), the differential viability (reversal) was 12.9% (inactive). Besides, the inhibition was 0.39% (inactive) in experiment [7] and -6.29% (inactive) in experiment [8].

`CCCc1nnc(SCC(=O)N2CCOCC2)n1Cc1ccco1`: the viability was 126% in experiment [1]; 126% (inactive) in experiment [3]; 109% (inactive) in experiment [4]; 96.9% (inactive) in experiment [5]; 81.6% in experiment [6] (setting [9]); 96.9% in experiment [6] (setting [10]). In experiment [2], the Her2 level is 87.5% (inactive). In experiment [6] (H69AR cells + 2 uM doxorubicin), the differential viability (reversal) is 15.3% (inactive). The values for the inhibition in experiment [7] and in experiment [8] were -4.67% (inactive) and -6.39% (inactive), respectively.

For the molecule `CCn1c(=O)cc(SCC(=O)NCCN2CCN(Cc3ccccc3)CC2)c2ccccc21`, the viability in experiment [1] is 89%; in experiment [3], 89% (inactive); in experiment [4], 80.5% (inactive); in experiment [5], 84.4% (inactive); in experiment [6] (setting [9]), 77.3%; in experiment [6] (setting [10]) it was 84.4%. The Her2 level in experiment [2] is 89.5% (inactive). Moreover, in experiment [6] (H69AR cells + 2 uM doxorubicin), the differential viability (reversal) is 7.1% (inactive). Besides, the inhibition in experiment [7] was -4.47% (inactive); in experiment [8], -3.09% (inactive).

In the case of `Cn1nnnc1SCSc1nnnn1C`, the viability in experiment [1] was 84%; in experiment [3] it was 84% (inactive); in experiment [4] it was 95.5% (inactive); in experiment [5] it was 96.9% (inactive); in experiment [6] (setting [9]) it was 89.4%; in experiment [6] (setting [10]), 96.9%. Further, the Her2 level in experiment [2] is 83% (inactive). Also, the differential viability (reversal) in experiment [6] (H69AR cells + 2 uM doxorubicin) is 7.5% (inactive). Further, the inhibition was -5% (inactive) in experiment [7] and -0.95% (inactive) in experiment [8].

Regarding `CCN(CC)c1ccc(-c2nn3c(-c4cccnc4)nnc3s2)cc1`, the viability in experiment [1] is 91.5%; in experiment [3] it was 91.5% (inactive); in experiment [4], 37% (inactive); in experiment [5], 10.9% (active); in experiment [6] (setting [9]), 15.4%; in experiment [6] (setting [10]), 10.9%. Besides, the Her2 level in experiment [2] is 64% (inactive). The differential viability (reversal) in experiment [6] (H69AR cells + 2 uM doxorubicin) is -4.5% (inactive). Also, the inhibition is -5.92% (inactive) in experiment [7] and -7.1% (inactive) in experiment [8].

On to `O=C1OCc2cc(NC(=O)C3CCCO3)ccc21` (stereo not given), for which the viability was 92.5% in experiment [1]; 92.5% (inactive) in experiment [3]; 101% (inactive) in experiment [4]; 104% (inactive) in experiment [5]; 105% in experiment [6] (setting [9]); 104% in experiment [6] (setting [10]). In addition, the Her2 level in experiment [2] is 122% (inactive). Further, the differential viability (reversal) in experiment [6] (H69AR cells + 2 uM doxorubicin) was -0.78% (inactive). For the same molecule, the inhibition in experiment [7] was 1.84% (inactive); in experiment [8], -1.83% (inactive).
